ChEMBL document CHEMBL1151917, “Dysideamine, a new sesquiterpene aminoquinone, protects hippocampal neuronal cells against iodoacetic acid-induced cell death” (Bioorg Med Chem, 2009)
Active and inactive are the calls of the source. The calls are words filed in the database; no cut-off is given here.

What was measured:
HT-22 [1] = test: Neuroprotective activity against iodoacetic acid-induced cell death in mouse HT22 cells assessed as survival at 10 uM treated 2 hrs after iodoacetic acid challenge measured after 20 hrs by MTT colorimetric assay; type: functional; details: read-out: Survival
Summary of the method: (§1)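 HT22 cells in DMEM/10% FBS, 5 × 10^3 cells/well, held 24 h at 37 °C under 5% CO2. Switched to DMEM/7.5% FBS with 20 µM iodoacetic acid for 2 h. Medium then replaced with fresh DMEM/10% FBS and compound added in EtOH. After a further 20 h, viability was read by MTT. Mean ± SEM, n = 3.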

HT-22 [2] = test: Neuroprotective activity against iodoacetic acid-induced cell death in mouse HT22 cells assessed as survival treated 2 hrs after iodoacetic acid challenge measured after 20 hrs by MTT colorimetric assay; type: functional, cell-based; summary of the method: as §1
HT-22 [3] = test: Neuroprotective activity against iodoacetic acid-induced intracellular ATP depletion in mouse HT22 cells assessed as recovery of ATP treated 2 hrs after iodoacetic acid challenge after 4 to 8 hrs; type: functional, cell-based
Summary of the method: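 HT22 cells at 5 × 10^3 cells/well were exposed to […] for 2 h in DMEM/7.5% FBS. They were then moved to normal growth medium, with or without compound, for the indicated times. Intracellular ATP was read by CellTiter-Glo luminescence. Mean ± SEM, n = 3.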

HT-22 [4] = test: Neuroprotective activity in mouse HT22 cells assessed as inhibition of iodoacetic acid-induced intracellular ROS production at 10 uM treated 2 hrs after iodoacetic acid challenge; type: functional, cell-based
Summary of the method: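 HT22 cells at 5 × 10^4 cells/well were cultured 24 h, then given 20 µM iodoacetic acid in DMEM/7.5% FBS for 2 h. Cells went to normal growth medium with compound (10 µM) in EtOH. At the indicated times they were washed and loaded with 10 µM DCFH-DA in serum-free medium for 20 min in the dark. After a second wash, fluorescence was read at ex 485/em 530 nm.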

N2a [5] = test: Induction of neurite out growth in mouse Neuro2a cells assessed as increase in percent of cells with outgrowth at 3 uM after 48 hrs by phase contrast microscopy; type: functional
Summary of the method: (§2)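 Neuro 2A cells in DMEM/10% FBS, seeded at 1 × 10^4 cells per well and grown 24 h. Medium renewed, then compound added in EtOH and cells held 48 h. Scored by phase contrast microscopy: neurite-bearing means processes longer than the cell body diameter. Percent of neurite-bearing cells counted from at least 300 cells in photomicrographs of representative-density areas.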

N2a [6] = test: Induction of neurite out growth in mouse Neuro2a cells assessed as increase in percent of cells with outgrowth at 10 uM after 48 hrs by phase contrast microscopy; type: functional; summary of the method: as §2
[7] = Cytotoxicity against mouse Neuro2a cells at 10 uM; type: cell-based; details: n2a
N2a [8] = test: Induction of neuronal differentiation in mouse Neuro2a cells assessed as increase in acetylcholinesterase activity at 3 uM after 48 hrs by colorimetrically; type: functional, cell-based
Summary of the method: (§3)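 After 48 h treatment of Neuro 2A cells, AChE production was measured per 5 × 10^4 cells. Read-out was the colorimetric rate of acetylthiocholine hydrolysis.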

N2a [9] = test: Induction of neuronal differentiation in mouse Neuro2a cells assessed as increase in acetylcholinesterase activity at 10 uM after 48 hrs by colorimetrically; type: functional, cell-based; summary of the method: as §3

| Structure (SMILES) | viability at 10 µM (HT-22 [1]) [%] | Activity (HT-22 [2]) | Activity (HT-22 [3]) | Activity (HT-22 [4]) | Activity (N2a [5]) [%] | Activity (N2a [6]) [%] | Activity [7] | Activity (N2a [8]) | Activity (N2a [9]) |
| --- | --- | --- | --- | --- | --- | --- | --- | --- | --- |
| COC1=CC(=O)C(O)=C(C[C@@]2(C)CC[C@]3(C)C(C)=CCC[C@H]3[C@H]2C)C1=O [BOLINAQUINONE] | 57 |  |  |  |  |  |  |  |  |
| CC1=CCC[C@H]2[C@@H](C)[C@@](C)(CC3=C(O)C(=O)C=C(N)C3=O)CC[C@]12C [DYSIDEAMINE] | 43 | Dose-dependent effect | Active | Active | 40 | 25 | Non-toxic | Active | Active |
